We go through 26 compounds from ChEMBL document CHEMBL1137748, “Design, synthesis and characterization of novel 2-(2,4-disubstituted-thiazole-5-yl)-3-aryl-3H-quinazoline-4-one derivatives as inhibitors of NF-kappaB and AP-1 mediated transcription activation and as potential anti-inflammatory agents” (Eur J Med Chem, 2009).

Experiment [1] deals with Transcription factor Jun (Homo sapiens) (UniProt P05412). Description: Inhibition of AP1 expressed in HEK293 cells assessed as inhibition of PMA-induced transcriptional activation at 10 uM treated 24 hrs before PMA challenge measured after 20 to 24 hrs by luciferase assay relative to control.
Experiment [2] deals with HEK293. Kind of experiment: Inhibition of NF-kappaB expressed in HEK293 cells assessed as inhibition of TNF-alpha-induced transcriptional activation at 10 uM treated 24 hrs before TNFalpha challenge measured after 20 to 24 hrs by luciferase assay relative to control. The experiment is classed as cell-based. A digest of the protocol:
(§1)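 HEK/NF-κB cells stably carrying an NF-κB response element driving luciferase. Plated at 5×10^4 cells/well and held 24 h at 37 °C, 5% CO2. Compounds in 0.1% DMSO were added to replicate wells for 24 h, then TNF-α was added and cells were incubated 20–24 h. Bright-Glo lysis/substrate was added and luminescence read. The replicate mean was normalized to the maximal control.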

Experiment [3] has as its system Rattus norvegicus. Description: Antiinflammatory activity in Sprague-Dawley rat assessed as protection against carrageenan-induced paw edema at 50 mg/kg, po administered 1 hr before carrageenan challenge measured after 3 hrs relative to control. In kind it is functional. A digest of the protocol: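 Sprague-Dawley rats of either sex, 150–250 g, fasted 18 h, n = 4 per group, each group run against a vehicle control. Dosed orally at 50 mg/kg in freshly made 0.2% agar suspension. One hour later, 0.1 ml of 1% carrageenan in saline was injected subplantar into the right hind paw. Paw volume was read by plethysmometer at 3 h. % protection = (control − test)/control × 100.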

Experiment [4] is described as follows: Inhibition of NF-kappaB expressed in HEK293 cells assessed as inhibition of TNF-alpha-induced transcriptional activation treated 24 hrs before TNFalpha challenge measured after 20 to 24 hrs by luciferase assay. In kind it is cell-based. A digest of the protocol: as §1

The structures appear in SMILES notation.

Sequence of Transcription factor Jun (Homo sapiens) (P05412 whole entry): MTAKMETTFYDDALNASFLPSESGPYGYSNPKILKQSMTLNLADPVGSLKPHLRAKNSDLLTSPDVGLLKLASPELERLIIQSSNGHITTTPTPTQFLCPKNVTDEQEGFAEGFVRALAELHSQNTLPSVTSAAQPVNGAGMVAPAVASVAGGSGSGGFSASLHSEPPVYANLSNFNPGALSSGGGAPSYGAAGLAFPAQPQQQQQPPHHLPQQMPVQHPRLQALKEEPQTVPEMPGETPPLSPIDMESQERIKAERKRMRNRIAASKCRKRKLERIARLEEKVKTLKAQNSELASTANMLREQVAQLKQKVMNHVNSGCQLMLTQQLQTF

As to `Cc1ccc(Nc2nc(-c3ccccc3)c(-c3nc4ccccc4c(=O)n3-c3ccc(Cl)cc3)s2)cc1`, the inhibition in experiment [1] and in experiment [2] was 0% in each case.

Take `Cc1nc(Nc2ccc(Cl)cc2)sc1-c1nc2ccccc2c(=O)n1-c1ccccc1Cl`: the inhibition was determined as 21% in experiment [1] and 60% in experiment [2]. In addition, the Activity in experiment [3] worked out at 58%.

For `Cc1cccc(-n2c(-c3sc(Nc4ccc(Cl)cc4)nc3C)nc3ccccc3c2=O)c1`, the figures for the inhibition in experiment [1] and in experiment [2] were 39% and 2%, respectively.

For the compound `Cc1nc(Nc2ccccc2)sc1-c1nc2ccccc2c(=O)n1-c1ccc(Cl)cc1`, the inhibition stood at 9% in experiment [1] and 79% in experiment [2]. In experiment [4], the concentration for half-maximal inhibition (IC50) was determined as 5.5 µM. The Activity in experiment [3] came out at 72%.

As to `COc1ccc(-n2c(-c3sc(Nc4ccc(Cl)cc4)nc3C)nc3ccccc3c2=O)cc1`, the inhibition in experiment [1] and in experiment [2] was 0% throughout. In addition, the Activity in experiment [3] stood at 5%.

Turning to `Cc1nc(Nc2ccccc2)sc1-c1nc2ccccc2c(=O)n1-c1ccccc1Cl`, the figures for the inhibition in experiment [1] and in experiment [2] were 21% and 6%, respectively.

Regarding `O=c1c2ccccc2nc(-c2sc(Nc3ccc(Cl)cc3)nc2-c2ccccc2)n1-c1ccccc1`, the inhibition in experiment [1] was 27%; in experiment [2], 0%.

On to `CC(=O)c1ccc(-n2c(-c3sc(Nc4ccc(Cl)cc4)nc3-c3ccccc3)nc3ccccc3c2=O)cc1`, for which the values for the inhibition in experiment [1] and in experiment [2] were 31% and 0%, respectively. In addition, in experiment [3], the Activity is listed as 23%.

For `CNc1nc(C)c(-c2nc3ccccc3c(=O)n2-c2ccc(Cl)cc2)s1`, the inhibition in experiment [1] was determined as 82%; in experiment [2], 93%. Further, the IC50 in experiment [4] was 3.3 µM. In addition, the Activity in experiment [3] is reported as 71%.

As to `CNc1nc(C)c(-c2nc3ccccc3c(=O)n2-c2ccccc2C)s1`, the values for the inhibition in experiment [1] and in experiment [2] were 67% and 16%, respectively. For the same compound, the Activity in experiment [3] is on record as 35%.

Take `CC(=O)c1ccc(-n2c(-c3sc(Nc4ccccc4)nc3C)nc3ccccc3c2=O)cc1`: the figures for the inhibition in experiment [1] and in experiment [2] were 7% and 15%, respectively.

Regarding `Nc1nc(Nc2ccc(Cl)cc2)sc1-c1nc2ccccc2c(=O)n1-c1ccc(Cl)cc1`, the inhibition in experiment [1] and in experiment [2] was 0% throughout. The Activity in experiment [3] was determined as 37%.

Turning to `Cc1ccc(-n2c(-c3sc(Nc4ccc(Cl)cc4)nc3C)nc3ccccc3c2=O)cc1`, the inhibition stood at 2% in experiment [1] and 12% in experiment [2]. In addition, the Activity in experiment [3] is reported as 37%.

With `Cc1ccccc1-n1c(-c2sc(Nc3ccccc3)nc2C)nc2ccccc2c1=O`, the inhibition in experiment [1] was 60%; in experiment [2], 21%. For the same compound, in experiment [3], the Activity amounted to 42%.

Regarding `CC(=O)c1ccc(-n2c(-c3sc(Nc4ccc(Cl)cc4)nc3N)nc3ccccc3c2=O)cc1`, the inhibition in experiment [1] was 2%; in experiment [2], 12%. In experiment [3], the Activity was 53%.

For `CNc1nc(C)c(-c2nc3ccccc3c(=O)n2-c2ccc(C(C)=O)cc2)s1`, the inhibition amounted to 0% in experiment [1] and 71% in experiment [2]. Moreover, the IC50 in experiment [4] was 5.5 µM. Moreover, in experiment [3], the Activity stood at 42%.

Turning to `CNc1nc(C)c(-c2nc3ccccc3c(=O)n2-c2cccc(C)c2)s1`, the values for the inhibition in experiment [1] and in experiment [2] were 20% and 10%, respectively.

Regarding `Cc1ccccc1-n1c(-c2sc(Nc3ccc(Cl)cc3)nc2-c2ccccc2)nc2ccccc2c1=O`, the inhibition in experiment [1] came to 32%; in experiment [2], 27%. Also, the Activity in experiment [3] was 51%.

For `O=c1c2ccccc2nc(-c2sc(Nc3ccc(Cl)cc3)nc2-c2ccccc2)n1-c1ccccc1Cl`, the inhibition worked out at 0% in experiment [1] and 24% in experiment [2]. Besides, the Activity in experiment [3] came to 61%.

Consider `Cc1nc(Nc2ccccc2)sc1-c1nc2ccccc2c(=O)n1-c1ccccc1`, for which the inhibition in experiment [1] was determined as 16%; in experiment [2], 25%. In addition, the Activity in experiment [3] was determined as 12%.

`COc1ccccc1-n1c(-c2sc(Nc3ccc(Cl)cc3)nc2C)nc2ccccc2c1=O`: the Activity in experiment [3] is given as 27%.

`CC(=O)c1ccc(-n2c(-c3sc(Nc4ccc(Cl)cc4)nc3C)nc3ccccc3c2=O)cc1`: the inhibition in experiment [1] was 2%; in experiment [2], 0%. The Activity in experiment [3] stood at 13%.

Take `Cc1nc(Nc2ccc(Cl)cc2)sc1-c1nc2ccccc2c(=O)n1-c1ccccc1`: the inhibition in experiment [1] and in experiment [2] was 0% each time. Moreover, the Activity in experiment [3] is listed as 4%.

`Cc1nc(Nc2ccc(Cl)cc2)sc1-c1nc2ccccc2c(=O)n1-c1ccc(Cl)cc1`: the inhibition came out at 84% in experiment [1] and 96% in experiment [2]. For the same compound, the IC50 in experiment [4] was 3.3 µM. Moreover, in experiment [3], the Activity was 38%.

Turning to `CNc1nc(-c2ccccc2)c(-c2nc3ccccc3c(=O)n2-c2ccc(C(C)=O)cc2)s1`, the inhibition in experiment [1] is 15%; in experiment [2] it was 4%.

For `Cc1ccccc1-n1c(-c2sc(Nc3ccc(Cl)cc3)nc2C)nc2ccccc2c1=O`, the Activity in experiment [3] was found to be 45%.
